Test results reported in ChEMBL document CHEMBL1926569, “Novel (E)-1-(4-methyl-2-(alkylamino)thiazol-5-yl)-3-arylprop-2-en-1-ones as potent antimicrobial agents” (2011).
Converted amounts (≈) assume the structure as drawn.

Assays:
Enterococcus faecalis [1] = test: Antibacterial activity against Enterococcus faecalis isolated from human incubated for 24 hrs followed by serial sub-cultivation for 24 hrs by microdilution; format: functional
Summary of the method: (§1)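 MBC: after the 24 h LB broth microdilution (1.0 × 10⁴ CFU per well, 160 rpm), wells were serially sub-cultured into fresh broth plates and incubated a further 24 h. MBC is the lowest concentration with no visible growth, taken as 99.5% killing of the original inoculum. Duplicate, repeated three times.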

Talaromyces funiculosus [2] = test: Antifungal activity against Penicillium funiculosum ATCC 36839 incubated for 72 hrs followed by serial sub-cultivation for 72 hrs by serial dilution technique; format: functional; settings: ATCC 36839, 72 h
Summary of the method: (§2)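 MFC: material from 72 h malt broth microdilution wells was serially sub-cultured into fresh broth plates and incubated a further 72 h at 28 °C. Fungicidal concentration is taken from growth after sub-culture. Duplicate, repeated three times.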

Enterococcus faecalis [3] = test: Antibacterial activity against Enterococcus faecalis isolated from human after 24 hrs by microdilution method; format: functional
Summary of the method: (§3)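 Broth microdilution in 96-well plates. Bacterial suspensions were adjusted in sterile saline to 1.0 × 10⁵ CFU/ml, prepared daily and kept at 4 °C. Compound was added to LB broth with 1.0 × 10⁴ CFU per well and shaken at 160 rpm for 24 h at […] (so in the source). MIC is the lowest concentration with no visible growth under a binocular microscope. OD655 was also read. Duplicate, repeated three times.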

Pseudomonas aeruginosa [4] = test: Antibacterial activity against Pseudomonas aeruginosa ATCC 27853 incubated for 24 hrs followed by serial sub-cultivation for 24 hrs by microdilution; format: functional; settings: ATCC 27853, 24 h; summary of the method: as §1
Aspergillus niger [5] = test: Antifungal activity against Aspergillus niger ATCC 6275 after 72 hrs by serial dilution technique; format: functional; settings: ATCC 6275, 72 h
Summary of the method: (§4)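 Modified microdilution in 96-well plates. Fungi were kept on malt agar at 4 °C. Spores were washed off in sterile 0.85% saline with 0.1% Tween 80. Compounds were dissolved at 1 mg/ml in 5% DMSO with 0.1% Tween 80 and added to malt broth with inoculum. Plates were shaken at 160 rpm for 72 h at 28 °C. Duplicate, repeated three times.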

Aspergillus fumigatus [6] = test: Ratio of ketoconazole to compound for Aspergillus fumigatus isolated from human; format: functional
Aspergillus niger [7] = test: Ratio of bifonazole to compound for Aspergillus niger ATCC 6275; format: functional
Micrococcus flavus [8] = test: Antibacterial activity against Micrococcus flavus ATCC 10240 after 24 hrs by microdilution method; format: functional; settings: ATCC 10240, 24 h; summary of the method: as §3
Aspergillus ochraceus [9] = test: Antifungal activity against Aspergillus ochraceus after 72 hrs by serial dilution technique
Salmonella typhimurium [10] = test: Antibacterial activity against Salmonella Typhimurium ATCC 13311 incubated for 24 hrs followed by serial sub-cultivation for 24 hrs by microdilution; format: functional, Salmonella enterica subsp. enterica serovar Typhimurium; settings: Salmonella enterica, ATCC 13311, 24 h; summary of the method: as §1
Penicillium ochrochloron [11] = test: Ratio of bifonazole to compound for Penicillium ochrochloron ATCC 9112; format: functional
Escherichia coli [12] = test: Antibacterial activity against Escherichia coli ATCC 35210 incubated for 24 hrs followed by serial sub-cultivation for 24 hrs by microdilution; format: functional; settings: ATCC 35210, 24 h; summary of the method: as §1
Salmonella typhimurium [13] = test: Antibacterial activity against Salmonella Typhimurium ATCC 13311 after 24 hrs by microdilution method; format: functional, Salmonella enterica subsp. enterica serovar Typhimurium; settings: Salmonella enterica, ATCC 13311, 24 h; summary of the method: as §3
Candida albicans [14] = test: Antifungal activity against Candida albicans isolated from human incubated for 72 hrs followed by serial sub-cultivation for 72 hrs by serial dilution technique; format: functional; summary of the method: as §2
Talaromyces funiculosus [15] = test: Ratio of bifonazole to compound for Penicillium funiculosum ATCC 36839; format: functional
Aspergillus flavus [16] = test: Antifungal activity against Aspergillus flavus ATCC 9643 incubated for 72 hrs followed by serial sub-cultivation for 72 hrs by serial dilution technique; format: functional; settings: ATCC 9643, 72 h; summary of the method: as §2
Aspergillus ochraceus [17] = test: Ratio of bifonazole to compound for Aspergillus ochraceus ATCC 12066; format: functional
Penicillium ochrochloron [18] = test: Antifungal activity against Penicillium ochrochloron ATCC 9112 incubated for 72 hrs followed by serial sub-cultivation for 72 hrs by serial dilution technique; format: functional; settings: ATCC 9112, 72 h; summary of the method: as §2
Micrococcus flavus [19] = test: Antibacterial activity against Micrococcus flavus ATCC 10240 incubated for 24 hrs followed by serial sub-cultivation for 24 hrs by microdilution; format: functional; settings: ATCC 10240, 24 h; summary of the method: as §1
Trichoderma viride [20] = test: Antifungal activity against Trichoderma viride IAM 5061 incubated for 72 hrs followed by serial sub-cultivation for 72 hrs by serial dilution technique; format: functional; settings: IAM 5061, 72 h; summary of the method: as §2
Penicillium ochrochloron [21] = test: Ratio of ketoconazole to compound for Penicillium ochrochloron ATCC 9112; format: functional
Staphylococcus aureus [22] = test: Antibacterial activity against Staphylococcus aureus ATCC 6538 incubated for 24 hrs followed by serial sub-cultivation for 24 hrs by microdilution method; format: functional; settings: ATCC 6538, 24 h; summary of the method: as §1
Staphylococcus aureus [23] = test: Antibacterial activity against Staphylococcus aureus ATCC 6538 after 24 hrs by microdilution method; format: functional; settings: ATCC 6538, 24 h; summary of the method: as §3
Listeria monocytogenes [24] = test: Antibacterial activity against Listeria monocytogenes NCTC 7973 after 24 hrs by microdilution method; format: functional; settings: NCTC 7973, 24 h; summary of the method: as §3
Aspergillus ochraceus [25] = test: Antifungal activity against Aspergillus ochraceus ATCC 12066 after 72 hrs by serial dilution technique; format: functional; settings: ATCC 12066, 72 h; summary of the method: as §4
Trichoderma viride [26] = test: Ratio of bifonazole to compound for Trichoderma viride IAM 5061; format: functional
Bacillus cereus [27] = test: Antibacterial activity against clinical isolate of Bacillus cereus after 24 hrs by microdilution method; format: functional; summary of the method: as §3
Listeria monocytogenes [28] = test: Antibacterial activity against Listeria monocytogenes NCTC 7973 incubated for 24 hrs followed by serial sub-cultivation for 24 hrs by microdilution; format: functional; settings: NCTC 7973, 24 h; summary of the method: as §1
Candida albicans [29] = test: Ratio of ketoconazole to compound for Candida albicans isolated from human; format: functional
Pseudomonas aeruginosa [30] = test: Antibacterial activity against Pseudomonas aeruginosa ATCC 27853 after 24 hrs by microdilution method; format: functional; settings: ATCC 27853, 24 h; summary of the method: as §3
Escherichia coli [31] = test: Antibacterial activity against Escherichia coli ATCC 35210 after 24 hrs by microdilution method; format: functional; settings: ATCC 35210, 24 h; summary of the method: as §3
Candida albicans [32] = test: Ratio of bifonazole to compound for Candida albicans isolated from human; format: functional
Aspergillus ochraceus [33] = test: Antifungal activity against Aspergillus ochraceus ATCC 12066 incubated for 72 hrs followed by serial sub-cultivation for 72 hrs by serial dilution technique; format: functional; settings: ATCC 12066, 72 h; summary of the method: as §2
Aspergillus ochraceus [34] = test: Ratio of ketoconazole to compound for Aspergillus ochraceus ATCC 12066; format: functional
Penicillium ochrochloron [35] = test: Antifungal activity against Penicillium ochrochloron ATCC 9112 after 72 hrs by serial dilution technique; format: functional; settings: ATCC 9112, 72 h; summary of the method: as §4
Pseudomonas aeruginosa [36] = test: Ratio of ampicillin MIC to compound MIC for Pseudomonas aeruginosa ATCC 27853; format: functional
Bacillus cereus [37] = test: Antibacterial activity against clinical isolate of Bacillus cereus incubated for 24 hrs followed by serial sub-cultivation for 24 hrs by microdilution; format: functional; summary of the method: as §1
Aspergillus flavus [38] = test: Antifungal activity against Aspergillus flavus ATCC 9643 after 72 hrs by serial dilution technique; format: functional; settings: ATCC 9643, 72 h; summary of the method: as §4
Trichoderma viride [39] = test: Antifungal activity against Trichoderma viride IAM 5061 after 72 hrs by serial dilution technique; format: functional; settings: IAM 5061, 72 h; summary of the method: as §4
Talaromyces funiculosus [40] = test: Antifungal activity against Penicillium funiculosum ATCC 36839 after 72 hrs by serial dilution technique; format: functional; settings: ATCC 36839, 72 h; summary of the method: as §4
Aspergillus niger [41] = test: Antifungal activity against Aspergillus niger ATCC 6275 incubated for 72 hrs followed by serial sub-cultivation for 72 hrs by serial dilution technique; format: functional; settings: ATCC 6275, 72 h; summary of the method: as §2
Aspergillus fumigatus [42] = test: Antifungal activity against Aspergillus fumigatus isolated from human incubated for 72 hrs followed by serial sub-cultivation for 72 hrs by serial dilution technique; format: functional; summary of the method: as §2
Candida albicans [43] = test: Antifungal activity against Candida albicans isolated from human after 72 hrs by serial dilution technique; format: functional; summary of the method: as §4

MIC (Enterococcus faecalis [3]): 48.9 µM (≈ 15 µg/mL) | MIC (Aspergillus niger [5]): 49 µM (≈ 15 µg/mL) | MIC (Micrococcus flavus [8]): 65.3 µM (≈ 20 µg/mL) | MIC (Aspergillus ochraceus [9]): 49 µM (≈ 15 µg/mL) | MIC (Salmonella typhimurium [13]): 48.9 µM (≈ 15 µg/mL) | MIC (Staphylococcus aureus [23]): 81.7 µM (≈ 25.1 µg/mL) | MIC (Listeria monocytogenes [24]): 98.1 µM (≈ 30.1 µg/mL) | MIC (Aspergillus ochraceus [25]): 32.7 µM (≈ 10 µg/mL) | MIC (Bacillus cereus [27]): 32.7 µM (≈ 10 µg/mL) | MIC (Pseudomonas aeruginosa [30]): 48.9 µM (≈ 15 µg/mL) | MIC (Escherichia coli [31]): 48.9 µM (≈ 15 µg/mL) | MIC (Penicillium ochrochloron [35]): 32.7 µM (≈ 10 µg/mL) | MIC (Aspergillus flavus [38]): 49 µM (≈ 15 µg/mL) | MIC (Trichoderma viride [39]): 32.7 µM (≈ 10 µg/mL) | MIC (Talaromyces funiculosus [40]): 32.7 µM (≈ 10 µg/mL) | MIC (Candida albicans [43]): 32.7 µM (≈ 10 µg/mL)
Compound: CCNc1nc(C)c(C(=O)/C=C/c2ccccc2Cl)s1
MBC (Enterococcus faecalis [1]): 61.1 µM (≈ 18.7 µg/mL) | MFC (Talaromyces funiculosus [2]): 65.3 µM (≈ 20 µg/mL) | MBC (Pseudomonas aeruginosa [4]): 61.1 µM (≈ 18.7 µg/mL) | Ratio (Aspergillus fumigatus [6]): 10 | Ratio (Aspergillus niger [7]): 10 | MBC (Salmonella typhimurium [10]): 61.1 µM (≈ 18.7 µg/mL) | Ratio (Penicillium ochrochloron [11]): 10 | MBC (Escherichia coli [12]): 61.1 µM (≈ 18.7 µg/mL) | MFC (Candida albicans [14]): 65.3 µM (≈ 20 µg/mL) | Ratio (Talaromyces funiculosus [15]): 10 | MFC (Aspergillus flavus [16]): 65.3 µM (≈ 20 µg/mL) | Ratio (Aspergillus ochraceus [17]): 10 | MFC (Penicillium ochrochloron [18]): 65.3 µM (≈ 20 µg/mL) | MBC (Micrococcus flavus [19]): 98.1 µM (≈ 30.1 µg/mL) | MFC (Trichoderma viride [20]): 65.3 µM (≈ 20 µg/mL) | Ratio (Penicillium ochrochloron [21]): 10 | MBC (Staphylococcus aureus [22]): 98.1 µM (≈ 30.1 µg/mL) | Ratio (Trichoderma viride [26]): 10 | MBC (Listeria monocytogenes [28]): 114 µM (≈ 35.1 µg/mL) | Ratio (Candida albicans [29]): 10 | Ratio (Candida albicans [32]): 10 | MFC (Aspergillus ochraceus [33]): 49 µM (≈ 15 µg/mL) | Ratio (Aspergillus ochraceus [34]): 10 | Ratio (Pseudomonas aeruginosa [36]): 10 | MBC (Bacillus cereus [37]): 65.3 µM (≈ 20 µg/mL) | MFC (Aspergillus niger [41]): 65.3 µM (≈ 20 µg/mL) | MFC (Aspergillus fumigatus [42]): 65.3 µM (≈ 20 µg/mL)
